Measured values as given in ChEMBL document CHEMBL1131807, “Synthesis and in vitro evaluation of novel highly potent coumarin inhibitors of gyrase B” (1999).
Converted amounts (≈) assume the structure as drawn.

Tests used:
Type in all cases: functional
Enterococcus faecium = assay: Antibacterial activity against vancomycin, teicoplanin and erythromycin resistant Enterococcus faecium 02D31P2 strain
In short: (§1)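 MIC in µg/mL by twofold broth microdilution, read after 24 h incubation. Resistance phenotypes of the strains are as listed for each strain (ofloxacin, oxacillin, erythromycin, teicoplanin, vancomycin).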

Staphylococcus aureus [1] = assay: Antibacterial activity against Staphylococcus aureus 011HT3 strain
In short: (§2)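 MIC measured by twofold serial dilution in broth microdilution format and read after 24 hours of incubation. The resistance phenotype of each strain (ofloxacin, oxacillin, erythromycin, novobiocin, teicoplanin or vancomycin) was recorded alongside.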

Staphylococcus aureus [2] = assay: Antibacterial activity against Staphylococcus aureus novobiocin resistant strain 011HT1; in short: as §2
Staphylococcus aureus [3] = assay: Antibacterial activity against ofloxacin, oxacillin and erythromycin resistant Staphylococcus aureus strain 011GO76; in short: as §1
Streptococcus pyogenes [4] = assay: Antibacterial activity against Streptococcus pyogenes 02A1UC1 strain; in short: as §2
[5] = system: Staphylococcus epidermidis; assay: Antibacterial activity against oxacillin and teicoplanin resistant Staphylococcus epidermidis 012GO39 strain; in short: as §1
Streptococcus pyogenes [6] = assay: Compound was evaluated for antibacterial activity, against Streptococcus pyogenes 02A1UC1 strain; in short: as §2
[7] = system: Staphylococcus epidermidis; assay: Compound was evaluated for antibacterial activity, against oxacillin and teicoplanin resistant Staphylococcus epidermidis 012GO39 strain; in short: as §1

| Compound | MIC (Enterococcus faecium) [µg/mL] | MIC (Staphylococcus aureus [1]) [µg/mL] | MIC (Staphylococcus aureus [2]) [µg/mL] | MIC (Staphylococcus aureus [3]) [µg/mL] | MIC (Streptococcus pyogenes [4]) [µg/mL] | MIC [5] [µg/mL] | MIC (Streptococcus pyogenes [6]) [µg/mL] | MIC [7] [µg/mL] |
| --- | --- | --- | --- | --- | --- | --- | --- | --- |
| CCOC(=O)c1c(O)oc2c(C)c(O[C@@H]3OC(C)(C)[C@H](OC)[C@@H](OC(=O)c4ccc(C)[nH]4)[C@H]3O)ccc2c1=O | 5 (≈ 9.17 µM) | 0.3 (≈ 0.55 µM) | > 20 | 2.5 (≈ 4.58 µM) | 0.3 (≈ 0.55 µM) | 0.15 (≈ 0.275 µM) |  |  |
| CO/N=C(\C)c1c(O)oc2c(C)c(O[C@@H]3OC(C)(C)[C@H](OC)[C@@H](OC(=O)c4ccc(C)[nH]4)[C@H]3O)ccc2c1=O | 10 (≈ 18.4 µM) | 0.15 (≈ 0.275 µM) | 40 (≈ 73.5 µM) | 5 (≈ 9.18 µM) | 0.3 (≈ 0.551 µM) | 0.6 (≈ 1.1 µM) |  |  |
| CO[C@@H]1[C@@H](OC(=O)c2ccc(C)[nH]2)[C@@H](O)[C@H](Oc2ccc3c(O)c(C(C)=O)c(=O)oc3c2C)OC1(C)C | 2.5 (≈ 4.85 µM) | < 0.04 | 5 (≈ 9.7 µM) | 0.15 (≈ 0.291 µM) | 0.15 (≈ 0.291 µM) | 0.08 (≈ 0.155 µM) |  |  |
| CO[C@@H]1[C@@H](OC(=O)c2ccc(C)[nH]2)[C@@H](O)[C@H](Oc2ccc3c(O)c(NC(=O)c4ccc(O)c(CC=C(C)C)c4)c(=O)oc3c2Cl)OC1(C)C [CHLOROBIOCIN] |  | < 0.04 | 0.15 (≈ 0.215 µM) | < 0.04 | < 0.04 | < 0.04 |  |  |
| CCOCC(=O)c1c(O)oc2c(C)c(O[C@@H]3OC(C)(C)[C@H](OC)[C@@H](OC(=O)c4ccc(C)[nH]4)[C@H]3O)ccc2c1=O | 5 (≈ 8.94 µM) | < 0.04 | 20 (≈ 35.7 µM) | 0.08 (≈ 0.143 µM) | 0.3 (≈ 0.536 µM) | 0.08 (≈ 0.143 µM) |  |  |
| CO[C@@H]1[C@@H](OC(=O)c2ccc(C)[nH]2)[C@@H](O)[C@H](Oc2ccc3c(O)c(C(=O)NCCO)c(=O)oc3c2C)OC1(C)C | 2.5 (≈ 4.46 µM) | < 0.04 | 2.5 (≈ 4.46 µM) |  | 0.15 (≈ 0.268 µM) | < 0.04 |  |  |
| CO[C@@H]1[C@@H](OC(=O)c2ccc(C)[nH]2)[C@@H](O)[C@H](Oc2ccc3c(O)c(/C(C)=N/OCCSc4ncc[nH]4)c(=O)oc3c2C)OC1(C)C | 10 (≈ 15.2 µM) | 0.3 (≈ 0.457 µM) | 40 (≈ 60.9 µM) | 0.3 (≈ 0.457 µM) | 0.3 (≈ 0.457 µM) | 0.3 (≈ 0.457 µM) |  |  |
| CO[C@@H]1[C@@H](OC(=O)c2ccc(C)[nH]2)[C@@H](O)[C@H](Oc2ccc3c(O)c(C(N)=O)c(=O)oc3c2C)OC1(C)C | 2.5 (≈ 4.84 µM) | < 0.04 | 2.5 (≈ 4.84 µM) |  | 0.15 (≈ 0.29 µM) |  |  |  |
| CO[C@@H]1[C@@H](OC(=O)c2ccc(C)[nH]2)[C@@H](O)[C@H](Oc2ccc3c(O)c(/C(C)=N/OCCN4CCOCC4)c(=O)oc3c2C)OC1(C)C | 10 (≈ 15.5 µM) | 0.15 (≈ 0.233 µM) | 40 (≈ 62.1 µM) | 0.3 (≈ 0.466 µM) | 1.2 (≈ 1.86 µM) | 0.3 (≈ 0.466 µM) |  |  |
| CONC(=O)c1c(O)oc2c(C)c(O[C@@H]3OC(C)(C)[C@H](OC)[C@@H](OC(=O)c4ccc(C)[nH]4)[C@H]3O)ccc2c1=O | 2.5 (≈ 4.57 µM) | < 0.04 | 5 (≈ 9.15 µM) | 0.08 (≈ 0.146 µM) | 0.15 (≈ 0.274 µM) | < 0.04 |  |  |
| CO[C@@H]1[C@@H](OC(=O)c2ccc(C)[nH]2)[C@@H](O)[C@H](Oc2ccc3c(O)c(C(=O)Nc4ccccc4)c(=O)oc3c2C)OC1(C)C | > 40 | < 0.04 | 1.2 (≈ 2.02 µM) | 0.08 (≈ 0.135 µM) | 0.6 (≈ 1.01 µM) | < 0.04 |  |  |
| CCOC(=O)/C(=N\OC)c1c(O)oc2c(C)c(O[C@@H]3OC(C)(C)[C@H](OC)[C@@H](OC(=O)c4ccc(C)[nH]4)[C@H]3O)ccc2c1=O | 5 (≈ 8.3 µM) | < 0.04 | 10 (≈ 16.6 µM) |  | 0.15 (≈ 0.249 µM) |  |  |  |
| CO[C@@H]1[C@@H](OC(=O)c2ccc(C)[nH]2)[C@@H](O)[C@H](Oc2ccc3c(O)c(C(=O)OCC(C)C)c(=O)oc3c2C)OC1(C)C | 5 (≈ 8.72 µM) | 0.08 (≈ 0.139 µM) | 10 (≈ 17.4 µM) | 2.5 (≈ 4.36 µM) |  | 0.08 (≈ 0.139 µM) |  |  |
| CO[C@@H]1[C@@H](OC(=O)c2ccc(C)[nH]2)[C@@H](O)[C@H](Oc2ccc3c(O)c(C(=O)NCCN(C)C)c(=O)oc3c2C)OC1(C)C | 10 (≈ 17 µM) | 0.15 (≈ 0.255 µM) | 20 (≈ 34 µM) | 0.3 (≈ 0.511 µM) | 1.2 (≈ 2.04 µM) |  |  |  |
| CO[C@@H]1[C@@H](OC(=O)c2ccc(C)[nH]2)[C@@H](O)[C@H](Oc2ccc3c(O)c(C(=O)CSC)c(=O)oc3c2C)OC1(C)C | 5 (≈ 8.9 µM) | < 0.04 | 5 (≈ 8.9 µM) |  | 0.3 (≈ 0.534 µM) | 0.08 (≈ 0.142 µM) |  |  |
| COC1[C@@H](OC(N)=O)[C@@H](O)[C@H](Oc2ccc3c(O)c(NC(=O)c4ccc(O)c(CC=C(C)C)c4)c(=O)oc3c2C)OC1(C)C (single isomer, unassigned) [NOVOBIOCIN] | 0.3 (≈ 0.49 µM) | < 0.04 | 20 (≈ 32.6 µM) |  |  |  | 0.15 (≈ 0.245 µM) | 0.08 (≈ 0.131 µM) |
